Compounds with a hit are over-represented: about 2% of the library has one in this group of screens.
VLA-4 inh = inhibition in a human VLA-4 binding assay; actives 0.2% (n = 330,000); inhibition, % (about 7 µM as worked out from the volumes in the protocol); P13612; VLA-4 expressing cells, ligand binding flow cytometry; in the data active = inhibition above about 50%
ABCB6 inh 2 = blocks the human ABCB6 transporter; Q9NP58; K562-ABCB6 porphyrin accumulation, flow cytometry, 1 h; hits give low values; fluorescence ratio to DMSO, % at 10 µM; actives 0.19% (n = 360,000);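 active = fluorescence ratio to DMSO below 75%, the collection mean minus 3 SD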;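 note: signal is porphyrin accumulated inside mitochondria; lower ratio means ABCB6 inhibition with less porphyrin fluorescence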
MT1-MMP act inh = inhibitors of human MT1-MMP activation; HT1080 RFP-PRO-GFP cells, GFP/RFP ratio fluorescence, overnight; percent of plate control window, DMSO zero; GFP/RFP ratio change, % at 20 µM; actives 0.061% (n = 360,000); P50281;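 active = GFP/RFP ratio change of at least 30% with cell ATP level not reduced by more than half and red fluorescence within 50% of control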
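Compound: 20 µM single dose, 1% DMSO / System: HT1080 RFP-PRO-GFP cells / Controls: DMSO and RFP-L50D-GFP cell wells / Read-out basis: GFP/RFP fluorescence ratio / Schedule: overnight compound exposure at 37 °C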
DAGLB inh = blocks human DAGLB lipase activity; Q8NCG7; HEK293T DAGLB membrane lysate, EnzChek fluorogenic substrate; inhibition, % at 5.17 µM; actives 0.059% (n = 340,000); in the data active = inhibition above about 34%
Granule exo inh = blocks lytic granule exocytosis; actives 0.66% (n = 360,000); inhibition, % at 10 µM; TALL-104 LAMP-1 surface exposure, flow cytometry; cells stimulated with thapsigargin and PMA; AID 651702;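 active = inhibition above about 55%, limit read from the data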
FGF22 binding = binders of recombinant human FGF22 by thermal shift | Q9HCT0 | SYPRO orange fluorescence; percent of sucrose octasulfate shift, DMSO zero | activity (Tm shift, normalised), % at 9.99 µM | actives 1.5% (n = 340,000) | AID 651658;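 active = mean Tm shift, scaled 0 neutral to 100 positive control, at about 1.3% or above, every replicate too, limit read from the data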
Target sequence (Q9HCT0 whole entry, looked up): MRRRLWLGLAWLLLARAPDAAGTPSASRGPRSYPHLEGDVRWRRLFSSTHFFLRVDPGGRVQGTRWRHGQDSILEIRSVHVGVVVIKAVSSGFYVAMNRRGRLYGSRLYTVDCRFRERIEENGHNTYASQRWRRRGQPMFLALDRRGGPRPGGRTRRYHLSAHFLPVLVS
Granule exo CP1 = blocks lytic granule exocytosis; actives 11% (n = 1,500); AID 651954; inhibition, % at 10 µM; TALL-104 cells, LAMP-1 externalization, flow cytometry; stimulated with PMA plus thapsigargin; shares compounds with Granule exo inh; in the data active = inhibition above about 60%
Numbers stand for hits; i = inactive; nt = no result shown; ! = a repeat was not active.

SMILES | VLA-4 inh | ABCB6 inh 2 | MT1-MMP act inh | DAGLB inh | Granule exo inh | FGF22 binding | Granule exo CP1
COc1ccc(S(=O)(=O)N2CCN(C(=O)CCSc3ccccc3)CC2)cc1 | i | i | i | i | 102.1 | i | i
CS(=O)(=O)c1ncc(Cl)c(C(=O)Nc2ccc(N3CCOCC3)cc2)n1 | i | i | i | i | i | nt | nt
CN(C)S(=O)(=O)Oc1ccsc1C(=O)Nc1ccccc1Cl | i | i | i | i | i | nt | nt
COc1ccc2nc3ccccc3nc2c1N | i | i | i | i | 82.1 | i | i
C[C@@H]1CN([C@H](C)CO)C(=O)CCCn2cc(nn2)CO[C@H]1CN(C)Cc1ccccc1 | nt | nt | nt | nt | nt | i | nt
c1ccc2c(N3CCCC3)nc(-c3ccncc3)nc2c1 | i | i | i | i | 60.5 | nt | i
C[C@@H]1CN([C@@H](C)CO)S(=O)(=O)c2ccc(-c3cncnc3)cc2O[C@H]1CN(C)C(=O)CN(C)C | nt | nt | nt | nt | nt | i | nt
COc1ccc(C(C)(C)C)cc1NS(=O)(=O)c1cccc2cccnc12 | i | i | i | i | 59 | i | i
Oc1ccccc1N1CCN(c2ccc3ccccc3n2)CC1 | i | i | i | i | 65.7 | i | i
Cc1ccc(Nc2ccc(NCc3ccccc3)nn2)cc1C | i | i | i | i | i | nt | nt
CCOC(=O)C1(CCOc2ccccc2)CCN(Cc2cc(OC)c(O)c(OC)c2)CC1 | i | i | i | i | 76.6 | i | i
CCCCCCCCN1C(=O)[C@H](CC(=O)NCCCOCCCC)C[C@@]2(C(=O)OCC)CCCC=C12 | nt | i | i | nt | 75.9 | i | i
CC(C)NC(=O)N(C)C[C@H]1OCCCC[C@@H](C)Oc2ccc(NS(=O)(=O)c3ccc(F)cc3)cc2C(=O)N([C@@H](C)CO)C[C@H]1C | nt | nt | nt | nt | nt | i | nt
CC(=O)N(C)C[C@@H]1Oc2ncc(/C=C/c3ccccc3)cc2C(=O)N([C@@H](C)CO)C[C@H]1C | nt | nt | nt | nt | nt | i | nt
COc1ccccc1NS(=O)(=O)c1ccc(C)c(C(=O)Nc2ccc(S(=O)(=O)Nc3onc(C)c3C)cc2)c1 | nt | i | i | i | i | i | nt
CSC1=NC(C)(C)C=C(/C=C/c2ccc(Cl)cc2Cl)N1 | i | i | i | i | 74.7 | i | i
COc1ccc2c(Cl)c(C(=O)NC3CCS(=O)(=O)C3)sc2c1 (stereo not given) | i | i | i | i | i | nt | nt
CCCC(=O)Nc1ccc2c(c1)C(=O)N(C)C[C@@H](OC)[C@@H](C)CN(Cc1ccccn1)[C@H](C)CO2 | nt | nt | nt | nt | nt | i | nt
CCCN(CC(=O)Nc1ccccc1OC)C(C)C(=O)NC(C)CCc1ccccc1 (stereo not given) | i | i | i | i | 69.7 | i | i
CCC(=O)N(C)C[C@@H]1Oc2ncc(Br)cc2C(=O)N([C@@H](C)CO)C[C@@H]1C | nt | nt | nt | nt | nt | i | nt
Cn1c(=O)c2[nH]c(NN=Cc3ccc(Br)cc3)nc2n(C)c1=O | nt | i | i | i | i | i | nt
c1ccc(COc2ccc(-c3cc4nc(NCCN5CCOCC5)ccn4n3)cc2)cc1 | nt | i | i | nt | 61.4 | i | i
COc1ccccc1Nc1c2ccccc2nc2ccccc12 | i | i | i | i | 81.7 | i | i
CC1(C)CC(=O)C(=Cc2cn(CCC#N)nc2-c2ccc(F)cc2)C(=O)C1 | i | i | i | i | i | i | nt
CC(C)CC#Cc1ccc2c(c1)O[C@@H](CN(C)C(=O)NC(C)C)[C@H](C)CN([C@@H](C)CO)S2(=O)=O | nt | nt | nt | nt | nt | i | nt
SMILES | VLA-4 inh | ABCB6 inh 2 | MT1-MMP act inh | DAGLB inh | Granule exo inh | FGF22 binding | Granule exo CP1
O=C1C(=O)N(Cc2cccs2)c2ccccc21 | i | i | i | i | 62.2 | i | i
O=c1cc(CO)oc(CN2CCN(c3cccc(C(F)(F)F)c3)CC2)c1O | i | i | i | i | i | nt | nt
CN(C)CCCN1C(=O)c2cccc3c([N+](=O)[O-])ccc(c23)C1=O | i | i | i | i | 57 | nt | i
O=C1CC(Cc2ccccc2)C(=O)N1CCc1ccc2c(c1)OCO2 (stereo not given) | i | i | i | i | 76.5 | nt | i
c1ccc(C(NCCNC(c2ccccc2)c2ccccc2)c2ccccc2)cc1 | i | i | i | i | 80.2 | i | i
O=C(Cc1ccccc1)N[C@H]1CC[C@H](CC(=O)N2CCCCC2)O[C@H]1CO | nt | nt | nt | nt | nt | i | nt
C[C@H]1CN([C@@H](C)CO)C(=O)c2cc(C#CC3CCCCC3)cnc2O[C@@H]1CN(C)S(=O)(=O)c1cccc(F)c1 | nt | nt | nt | nt | nt | i | nt
COc1ccc2nc(C)cc(N3CCN(c4ccccc4)CC3)c2c1 | i | i | i | i | 65 | i | i
CN(CC(=O)NCCc1ccc(F)cc1)Cc1ccc(Br)cc1 | i | i | i | i | 69.8 | i | i
COc1ccc(C(C(=O)NCc2ccccc2)N(C(=O)c2snc(C(N)=O)c2N)c2ccccc2OC)cc1 (stereo not given) | i | i | i | i | 65 | i | i
COc1cccc(-c2cnc3c(NC(C)=O)cc(-c4ccc(OC)c(OC)c4)cn23)c1 | nt | i | i | nt | i | i | nt
CC(=O)Oc1cccc(NC(=O)c2cccc(C(=O)Nc3cccc(OC(C)=O)c3)c2)c1 | i | i | i | i | 64 | i | i
CCCCNc1c(-c2ccc(OC)c(SC3CCCCC3)c2)nc2ccc(C)cn12 | i | i | i | i | 86.0! | i | 77.1
O=C(CSc1nccn(-c2cccc(F)c2)c1=O)Nc1ccc(Cl)cc1F | i | i | i | i | 76.3 | i | i
COc1ccc(NC(=O)N(C2CCCCC2)C2CCN(C(C)C)CC2)c(OC)c1 | nt | i | i | i | 70.2 | nt | i
COCCNC(=O)c1cc2sc3ccccc3c2s1 | i | i | i | i | i | nt | nt
Cc1cc(C2=NNC(=NCCc3ccccc3)SC2)c(C)n1CC1CCCO1 (stereo not given) | i | i | i | i | i | i | nt
Cc1ccc(C2=NN3C(=O)c4ccccc4C3C2)cc1 (stereo not given) | i | i | i | i | i | i | nt

Screens: PubChem, several laboratories
